Source: ChEMBL document CHEMBL3580596, “Discovery of Multitarget Antivirals Acting on Both the Dengue Virus NS5-NS3 Interaction and the Host Src/Fyn Kinases” (J Med Chem, 2015)
Active and inactive are the calls of the source. The calls are words filed in the database; no cut-off is given here.

How the values were obtained:
[1] = molecular target: Proto-oncogene tyrosine-protein kinase Src (Homo sapiens) (UniProt P12931); assay: Inhibition of human his-tagged full length Src active enzyme using KVEKIGEGTYGVVYK substrate by scintillation counting analysis
Sequence of Proto-oncogene tyrosine-protein kinase Src (Homo sapiens) (P12931 2-536 limits assumed): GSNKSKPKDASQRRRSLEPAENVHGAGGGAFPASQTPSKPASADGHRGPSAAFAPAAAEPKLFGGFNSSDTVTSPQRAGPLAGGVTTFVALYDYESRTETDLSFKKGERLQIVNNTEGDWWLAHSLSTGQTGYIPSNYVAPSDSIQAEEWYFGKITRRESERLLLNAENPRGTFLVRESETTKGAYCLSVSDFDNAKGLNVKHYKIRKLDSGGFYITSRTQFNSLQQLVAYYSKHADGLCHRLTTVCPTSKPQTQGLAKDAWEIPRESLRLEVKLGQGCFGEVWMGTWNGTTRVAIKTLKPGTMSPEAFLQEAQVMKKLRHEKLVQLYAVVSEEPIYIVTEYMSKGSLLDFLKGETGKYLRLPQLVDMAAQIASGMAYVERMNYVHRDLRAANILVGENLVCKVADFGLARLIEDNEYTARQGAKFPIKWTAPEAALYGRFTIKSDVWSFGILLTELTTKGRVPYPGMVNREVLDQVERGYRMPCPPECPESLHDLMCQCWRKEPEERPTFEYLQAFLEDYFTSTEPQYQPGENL

[2] = Cytotoxicity against african green monkey Vero B cells; assay type: cell-based; conditions: chlorocebus sabaeus
Outline: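 Uninfected Vero-B cells treated with compound dilutions; CC50 taken as concentration giving 50% reduction of metabolic activity or cell growth. Read-out by MTS/PMS (yield-assay series) or by 7-day methylene blue staining with microscopic scoring (CPE series, 1:2 dilutions from 100 μg/mL).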

[3] = molecular target: Tyrosine-protein kinase Fyn (Homo sapiens) (UniProt P06241); assay: Inhibition of human his-tagged full length Fyn active enzyme using KVEKIGEGTYGVVYK substrate by scintillation counting analysis
Sequence of Tyrosine-protein kinase Fyn (Homo sapiens) (P06241 2-537 limits assumed): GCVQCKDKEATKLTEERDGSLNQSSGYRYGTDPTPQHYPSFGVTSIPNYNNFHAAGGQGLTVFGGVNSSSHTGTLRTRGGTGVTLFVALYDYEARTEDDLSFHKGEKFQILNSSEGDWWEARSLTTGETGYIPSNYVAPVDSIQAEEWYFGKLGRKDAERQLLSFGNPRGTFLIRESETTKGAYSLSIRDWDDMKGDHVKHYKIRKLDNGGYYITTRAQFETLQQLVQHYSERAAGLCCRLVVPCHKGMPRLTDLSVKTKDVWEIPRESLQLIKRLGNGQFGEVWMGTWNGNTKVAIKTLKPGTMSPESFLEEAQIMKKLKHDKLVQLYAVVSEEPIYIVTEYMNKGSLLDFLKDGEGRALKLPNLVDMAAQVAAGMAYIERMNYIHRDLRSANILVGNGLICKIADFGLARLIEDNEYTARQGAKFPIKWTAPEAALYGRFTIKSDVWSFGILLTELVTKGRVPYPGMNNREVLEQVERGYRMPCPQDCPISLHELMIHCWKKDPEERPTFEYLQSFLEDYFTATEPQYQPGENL

dengue virus type 2 [4] = assay: Antiviral activity against DENV serotype 2 strain New Guinea V infected in African green monkey Vero B cells assessed as inhibition of virus-induced cytopathogenic effect after 7 days; assay type: functional, organism-based
Outline: (§1)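 Vero-B cells, 7×10^3/well, adhered overnight, then given 1:2 serial dilutions (start 100 μg/mL) plus 100 CCID50 DENV-2 NGC (virus grown in C6/36 cells) in MEM with 2% FBS. After 7 days, fixed with ethanol and stained with 1% methylene blue. EC50 for 50% inhibition of virus-induced CPE comes from microscopic scoring of each well.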

[5] = Selectivity index, ratio of CC50 for African green monkey Vero B cells to EC50 for DENV serotype 2 strain New Guinea V
dengue virus type 2 [6] = assay: Antiviral activity against DENV serotype 2 strain New Guinea V infected in African green monkey Vero B cells assessed as inhibition of virus replication after 4 days by qRT-PCR analysis; assay type: functional, organism-based; conditions: 96 h
Outline: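 Vero-B cells, 5×10^4/well, infected one day after seeding with 100 CCID50 DENV-2 NGC for 2 h, then washed 3 times. Cultured 4 days with 5-fold compound dilutions (50–0.08 μg/mL) in medium with 2% FBS. Supernatant viral RNA measured by RT-qPCR; EC50 (50% inhibition of RNA replication) found by logarithmic interpolation.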

dengue virus type 2 [7] = assay: Inhibition of DENV2 His- and FLAG-tagged NS3 and NS5 protein interaction at 500 uM after 1 hr by alphascreen assay
[8] = molecular target: Tyrosine-protein kinase Fyn (Homo sapiens) (UniProt P06241); assay: Inhibition of human his-tagged full length Fyn active enzyme using KVEKIGEGTYGVVYK substrate at 100 uM by scintillation counting analysis
[9] = molecular target: Proto-oncogene tyrosine-protein kinase Src (Homo sapiens) (UniProt P12931); assay: Inhibition of human his-tagged full length Src active enzyme using KVEKIGEGTYGVVYK substrate at 100 uM by scintillation counting analysis
dengue virus type 2 [10] = assay: Antiviral activity against DENV serotype 2 strain New Guinea V infected in African green monkey Vero B cells assessed as RNA replication after 4 days by RT-qPCR analysis; assay type: functional, organism-based
Outline: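 Vero-B cells (5×10^4/well) infected 2 h with DENV-2 NGC (100 CCID50), washed 3×, then cultured 4 days with 5-fold serial compound dilutions (50 – 0.08 μg/mL) in MEM with 2% FBS. Viral RNA in supernatant quantified by RT-qPCR; EC50 (50% inhibition of viral RNA replication) by logarithmic interpolation.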

dengue virus type 2 [11] = assay: Ratio of ribavirin EC50 to compound EC50 for DENV serotype 2 strain New Guinea V infected in African green monkey Vero B cells assessed as inhibition of virus-induced cytopathogenic effect after 7 days; assay type: functional
dengue virus type 2 [12] = assay: Inhibition of DENV2 His- and FLAG-tagged NS3 and NS5 protein interaction at 50 uM after 1 hr by alphascreen assay
Outline: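 Wheat-germ cell-free expressed HF-NS3 (or HF-DHFR as negative control) and GST-tagged biotinylated NS5, 25 nM each, incubated 1 h at room temperature with compound (0.5% DMSO) in Tris pH 7.5/NaCl/MgCl2/DTT/BSA/Tween-20 buffer. Then anti-FLAG IgG, protein A acceptor and streptavidin donor beads added for 1 h; luminescence expressed as % of DMSO control, n=2.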

Dengue virus = assay: Antiviral activity against DENV by CPE-reduction assay; assay type: functional, organism-based; outline: as §1
[13] = Dengue virus, New Guinea V, Vero, 168 h, read-out: EC50

Compound | ID50 [1] [µM] | CC50 [2] [µM] | ID50 [3] [µM] | EC50 (dengue virus type 2 [4]; vero) | Ratio CC50/EC50 [5] | EC50 (dengue virus type 2 [6]) [µM] | inhibition (dengue virus type 2 [7]) | further results
COc1ccc2c(Nc3ccc(Cl)cc3Cl)c(C#N)cnc2c1 | 0.2 | 19 | 2 | Not Active |  |  |  | 
Oc1cccc(Nc2nc(NCc3ccccc3)nc3[nH]cnc23)c1 | 3.7 | > 150 | 4.1 |  | >2 | 69 | Active | 
CNc1nc(Nc2ccc(C(C)=O)cc2)c2nc[nH]c2n1 |  | > 177 |  |  | >4 | 42 | Active | 
NC(=O)c1ncn([C@@H]2O[C@H](CO)[C@@H](O)[C@H]2O)n1 [RIBAVIRIN] |  | 409 |  |  | >10 | 42 |  | 
Cc1cc(OCc2ccc(F)cc2F)cc(=O)n1Cc1cn(Cc2cccc(Br)c2)nn1 |  | 36 |  | Not Active |  |  |  | 
CC(=O)c1ccc(Nc2nc(NCCC(C)C)nc3[nH]cnc23)cc1 |  | 85 |  |  | 1 | 59 | Active | 
Cc1cc(OCc2ccc(F)cc2F)cc(=O)n1Cc1cn(Cc2cccc(C(F)(F)F)c2)nn1 |  | 40 |  | Not Active |  |  |  | inhibition [8]: inactive; inhibition [9]: inactive
OCCN1CCN(c2nc(Nc3ccccc3)c3nc[nH]c3n2)CC1 | 4.2 | 474 | 4.2 | Not Active |  |  | Active | 
COc1cc2ncc(C#N)c(Nc3ccc(Cl)cc3Cl)c2cc1OC | 0.03 | < 5.7 | 0.22 |  |  |  |  | EC50 (dengue virus type 2 [4]; [13]): < 5.7 µM
CC(=O)c1ccc(Nc2nc(NCCO)nc3[nH]cnc23)cc1 |  | 160 |  |  | 2 | 72 | Active | 
CNc1nc(Nc2cccc(O)c2)c2nc[nH]c2n1 |  | 168 | 3.6 |  | 32 | 5.3 | Active | inhibition (dengue virus type 2 [10]): Dose-dependent effect; ID50 [9]: 4.9 µM; Ratio EC50 (dengue virus type 2 [11]): 10; inhibition (dengue virus type 2 [12]): 33%
Cc1nc(Nc2ncc(C(=O)Nc3c(C)cccc3Cl)s2)cc(N2CCN(CCO)CC2)n1 [DASATINIB] |  |  |  |  |  |  |  | EC50 (Dengue virus): 1 µM
COc1ccc(Cn2c(C)cc(OCc3cccc(F)c3)cc2=O)cc1 |  | < 6.4 |  |  |  |  |  | inhibition [8]: inactive; inhibition [9]: inactive; EC50 (dengue virus type 2 [4]; [13]): < 6.4 µM
NS(=O)(=O)c1ccc(Nc2nc(N3CCOCC3)nc3[nH]cnc23)cc1 | 0.9 | 373 | 0.5 | Not Active |  |  | Active | 
CN1CCN(CCOc2cc(OC3CCOCC3)c3c(Nc4c(Cl)ccc5c4OCO5)ncnc3c2)CC1 [SARACATINIB] |  |  |  |  |  |  |  | EC50 (Dengue virus): 6 µM
CC(C)CCNc1nc(Nc2cccc(O)c2)c2nc[nH]c2n1 | 1.7 | 151 | 1.7 |  | 8 | 20 | Active | 
NS(=O)(=O)c1ccc(Nc2nc(N3CCN(CCO)CC3)nc3nc[nH]c23)cc1 |  | 437 |  |  |  |  |  | 
COc1ccc2c(Nc3ccc(N4CCN(C)CC4)cc3)c(C#N)cnc2c1 |  | 7.9 |  | Not Active |  |  |  | inhibition [8]: inactive; inhibition [9]: inactive
NS(=O)(=O)c1ccc(Nc2nc(N3CCN(CCO)CC3)nc3[nH]cnc23)cc1 | 7.4 |  | 4.8 | Not Active |  |  | Active | 
